Tests used:
[1] = biological target: T1, Polyunsaturated fatty acid 5-lipoxygenase (Homo sapiens, UniProt P09917); assay: Inhibition of 5-Lipoxygenase (5-LO) of human whole blood (HWB); assay type: tissue-based
T1 sequence (P09917 whole entry): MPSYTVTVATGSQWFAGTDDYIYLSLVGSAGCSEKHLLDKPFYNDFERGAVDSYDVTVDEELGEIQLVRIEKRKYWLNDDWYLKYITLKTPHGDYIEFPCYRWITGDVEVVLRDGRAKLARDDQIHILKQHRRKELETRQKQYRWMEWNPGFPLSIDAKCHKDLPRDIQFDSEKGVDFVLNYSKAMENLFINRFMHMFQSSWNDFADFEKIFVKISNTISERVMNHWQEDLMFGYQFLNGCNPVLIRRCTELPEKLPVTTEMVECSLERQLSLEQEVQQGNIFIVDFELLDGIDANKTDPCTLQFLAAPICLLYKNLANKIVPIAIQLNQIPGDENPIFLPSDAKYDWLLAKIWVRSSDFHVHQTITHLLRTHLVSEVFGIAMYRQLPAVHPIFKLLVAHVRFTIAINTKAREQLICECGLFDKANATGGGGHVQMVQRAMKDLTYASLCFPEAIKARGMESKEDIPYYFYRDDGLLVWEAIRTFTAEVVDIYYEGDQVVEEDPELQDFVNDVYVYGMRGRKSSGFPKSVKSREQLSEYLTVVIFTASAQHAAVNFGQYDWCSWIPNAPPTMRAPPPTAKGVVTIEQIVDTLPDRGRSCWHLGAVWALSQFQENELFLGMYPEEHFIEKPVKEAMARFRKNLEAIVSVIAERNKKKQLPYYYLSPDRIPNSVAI

Mus musculus = assay: In vivo potency was determined after oral administration to mice by the PAF (platelet activating factor) induced thrombosis assay; assay type: functional
How it was run: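 Male […] mice were dosed orally, then given platelet activating factor to induce thrombosis. ED50 reported in mg/kg.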

[2] = Oral bioavailability of compound at 5 mg/kg in monkey; assay type: ADME, organism-based; details: cercopithecidae, in vivo
How it was run: (§1)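 Oral bioavailability derived from oral and intravenous pharmacokinetic data. Doses: monkey 5 mg/kg oral vs 3 mg/kg iv; rat and guinea pig 10 mg/kg oral vs 3 mg/kg iv.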

[3] = Bioavailability of compound at 10 mg/kg in rat after oral administration; assay type: ADME, organism-based; details: in vivo; how it was run: as §1
[4] = Bioavailability of compound at 3 mg/kg in guinea pig […]; assay type: ADME, organism-based, Cavia porcellus; details: in vivo, iv; how it was run: as §1
[5] = Maximum concentration of compound found in plasma at 5 mg/kg after oral administration; assay type: ADME, organism-based; parameters: dose 5 mg/kg, route oral; details: cercopithecidae
How it was run: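 Male cynomolgus monkeys, three animals, single 5 mg/kg oral dose with plasma concentration followed over time. Values are mean ± SEM (n = 3), Cmax in μg/mL.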

[6] = Bioavailability of compound at 10 mg/kg in guinea pig after oral administration; details: in vivo
[7] = Bioavailability of compound at 3 mg/kg in rat […]; assay type: ADME, organism-based; details: in vivo, iv; how it was run: as §1
[8] = Bioavailability of compound at 3 mg/kg in monkey […]; assay type: ADME, organism-based; details: cercopithecidae, in vivo, iv; how it was run: as §1

Compound	IC50 [1] [µM]	ED50 (Mus musculus) [mg/kg]	also measured
Cc1nccn1-c1ccc(COc2cc(F)cc(C3(S(C)(=O)=O)CCOCC3)c2)cc1	> 1	–	–
Cc1nccn1-c1ccc(COc2cc(F)cc(C3([S+](C)[O-])CCOCC3)c2)cc1 (stereo unspecified)	> 1	–	–
COC1(c2cc(F)cc(OCc3ccc(-n4ccnc4C)cc3)c2)CCOCC1	0.06	2	–
CSC1(c2cc(F)cc(OCc3ccc(-n4ccnc4C)cc3)c2)CCOCC1	0.072	5	–
CCOC1(c2cc(F)cc(OCc3ccc(-n4ccnc4C)cc3)c2)CCOCC1	0.08	5	–

Further lines, with some results ahead:

IC50 [1] [µM]	Compound	ED50 (Mus musculus) [mg/kg]	also measured
> 1	Cc1nccn1-c1ccc(COc2cc(F)cc(C3(O)CCOCC3)c2)cc1	–	–
0.2	CCOC(=O)C1(c2cc(F)cc(OCc3ccc(-n4ccnc4C)cc3)c2)CCOCC1	16	–
0.34	Cc1nccn1-c1ccc(COc2cc(F)cc(C3(C(N)=O)CCOCC3)c2)cc1	–	bioavailability [2]: 88%; bioavailability [3]: 102%; bioavailability [4]: 108%; Cmax [5]: 1570 ng/mL; bioavailability [6]: 108%; bioavailability [7]: 102%; bioavailability [8]: 88%
0.81	Cc1nccn1-c1ccc(COc2cc(F)cc(C3(C(=O)N(C)C)CCOCC3)c2)cc1	> 20	–
0.13	CC(=O)C1(c2cc(F)cc(OCc3ccc(-n4ccnc4C)cc3)c2)CCOCC1	12	–
0.28	CNC(=O)C1(c2cc(F)cc(OCc3ccc(-n4ccnc4C)cc3)c2)CCOCC1	13	–
> 1	Cc1nccn1-c1ccc(COc2cc(F)cc(C3(C(=O)O)CCOCC3)c2)cc1	–	–

Reference: ChEMBL document CHEMBL1138836, “4-[5-Fluoro-3-[4-(2-methyl-1H-imidazol-1-yl)benzyloxy]phenyl]-3,4,5,6- tetrahydro-2H-pyran-4-carboxamide, an orally active inhibitor of 5-lipoxygenase with improved pharmacokinetic and toxicology characteristics” (J Med Chem, 2004)
